TIM10 inh: inhibits growth of TIM10 yeast strain; AID 463195; 330,000 compounds, 1.4% hits; S. cerevisiae TIM10 strain growth, BacTiter-Glo luminescence, 24 h; inhibition, % at 10 µM;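 active = inhibition of 40% or more at the single tested concentration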;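 also: wild-type TIM10 isogenic control strain grown at permissive 25 °C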
UPR CHOP act: activators of apoptotic arm of unfolded protein response (CHOP); AID 449763; 330,000 compounds, 0.34% hits; CHO-CHOP luciferase reporter, UPR activation, luminescence; percent of tunicamycin response over DMSO baseline; activation, % at 10 µM;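 active = at 10 µM dose, activation of 40% or more, normalized to positive control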;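 also: 100% = tunicamycin at 10 µg/mL and 0% = DMSO alone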
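Material: CHO-CHOP cells, stable luciferase reporter of PERK-eIF2a-CHOP signalling; quantity: 500 reporter cells seeded per well; buffer or medium: F12 medium containing 10% fetal bovine serum; compound: one dose, 10 µM in 0.5% DMSO; incubation: 6 h compound treatment, 37 °C; measured by: Steady-Glo luciferase luminescence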
tim10-1 inh: tim10-1 yeast growth inhibition | S. cerevisiae tim10-1 ts strain growth, BacTiter-Glo, 24 h | inhibition, % at 20 µM | 330,000 compounds, 2.2% hits;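 active = inhibition of at least 40%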;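 also: mutant grown at 25 °C; 0% = DMSO wells with yeast and 100% = wells holding no yeast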
XBP1 UPR activ: adaptive UPR (XBP1) activation; CHO-XBP1 luciferase reporter, IRE1-XBP1 UPR activation, luminescence; percent of tunicamycin response, DMSO as zero; activation, % at 20 µM; 330,000 compounds, 0.33% hits; AID 463104;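 active = versus positive control, 20 µM dose yields 30% or more activation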;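 also: 100% = tunicamycin at 10 µg/mL and 0% = DMSO only wells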
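Material: CHO cell line with stable XBP1 luciferase reporter; schedule: 16-18 h cell attachment at 37 °C, then 6 h compound exposure; signal: glow luminescence from Steady-Glo reagent; medium: serum-containing F12 medium, 10% FBS; benchmarks: tunicamycin 10 µg/mL and vehicle-only wells; read-out: percent activation relative to tunicamycin reference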
tim23-1 inh: inhibits growth of tim23-1 mutant yeast | inhibition, % at 20 µM | S. cerevisiae tim23-1 growth, BacTiter-Glo luminescence, 24 h | 330,000 compounds, 1.3% hits;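 active = growth inhibition of the mutant yeast at or above 50%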;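 also: temperature-sensitive mutant grown at 25 °C; plate controls were DMSO-treated mutant yeast for no effect and medium wells lacking yeast for full effect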
tim10-1 confirm: tim10-1 yeast growth inhibition, confirmed; shares compounds with tim10-1 inh; S. cerevisiae tim10-1 ts strain growth, BacTiter-Glo, 24 h; inhibition, % at 20 µM; 7,400 compounds, 56% hits; AID 463213;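 active = inhibition of yeast growth at or above a set limit in either of two repeat tests at 20 µM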;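 also: tim10-1 mutant grown at permissive 25 °C to find synthetic lethal compounds; 0% = DMSO yeast wells and 100% = medium wells without yeast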
tim10 confirm: confirmation of TIM10 yeast growth inhibitors; shares compounds with TIM10 inh; S. cerevisiae tim10 strain growth, BacTiter-Glo luminescence, 24 h; inhibition, % at 10 µM; 4,600 compounds, 63% hits; AID 463215;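 active = inhibition of yeast growth at or above a set limit in either of two replicates at 10 µM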;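 also: this counterscreen used the strain with wild-type TIM10; 0% = yeast with DMSO and 100% = medium wells lacking yeast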
The depositor's hits bear a star; . = no result shown. The list is not random: actives were taken first. Their share in the collection is about 3.9%.

SMILES	TIM10 inh	UPR CHOP act	tim10-1 inh	XBP1 UPR activ	tim23-1 inh	tim10-1 confirm	tim10 confirm
Cc1nn(CCC(N)=S)c2nc(-c3cccs3)cc(C(F)(F)F)c12	54.5*	-0.3	44.0*	4.3	31.6	40.8*	41.2*
C/C(=N\OCC(=O)OCC(=O)NC(=O)c1ccc(OC(F)F)cc1)c1ccc2c(c1)OCO2	-15.3	-1.4	5.1	-0.6	-9.9	.	.
O=C(N/N=C/c1ccoc1)c1ccccc1F	11.3	3.7	5.5	-2.5	-0.5	.	.
COCCCn1c(SCC(=O)n2c(C)c(C)c3ccccc32)nnc1-c1ccoc1C	40.4*	-1.7	44.3*	-1.8	33.9	32.9*	-6.0
Cc1ccc(S(=O)(=O)N2CCN(C(=O)NCc3ccc(C(=O)O)cc3)CC2)cc1	13.3	-1.4	-1.9	-0.9	-2.4	.	.
Cn1nccc1C(=O)N1CCCC(Nc2ccc(F)cc2)C1 (stereo not drawn)	-2.2	1.0	-5.3	-1.4	4.8	.	.
CC(C)[C@@H]1CC[C@@H](C)C[C@H]1OC(=O)C[n+]1cc(-c2ccc(Cl)cc2)n2c1CCCCC2	5.3	-0.7	-4.7	4.9	-0.6	.	.
C=C1C(=O)O[C@@H]2[C@H]3O[C@]3(C)CC/C=C(\C)CC[C@@H]12	48.7*	10.9	53.9*	-10.4	46.4	37.7*	53.1*
Cc1nc2c3cc(F)ccc3n(Cc3ccccc3)c2s1	47.7*	-2.8	44.9*	20.8	33.0	35.7*	36.6*
O=C(C#Cc1ccccc1)c1ccc([N+](=O)[O-])cc1	54.5*	30.5	43.4*	-1.8	-95.3	8.9	-24.9
Cc1cccc(N=Nc2c(N)n[nH]c2-c2ccc(Cl)cc2)c1	56.0*	0.3	51.6*	1.8	7.8	26.2	12.8
C#CCOC(=O)c1cc(Cl)c(=O)n(Cc2ccc(Cl)cc2Cl)c1	-4.7	0.0	32.1	-1.2	35.0	.	.
CCCCN(C)CCNC(=O)c1cc2cc3ccc(OC)cc3nc2o1	56.7*	0.8	49.0*	4.2	37.6	29.2*	46.5*
Cc1cccc(N2CCN(C(c3cccs3)c3nnnn3C(C)(C)C)CC2)c1C (stereo not drawn)	27.8	10.3	14.0	0.3	14.3	.	.
O=C(NCCc1ccncc1)c1ccc2nc(Cc3cccc(Cl)c3)oc2c1	11.4	0.7	23.0	-3.9	24.6	.	.
O=C(c1ccc([N+](=O)[O-])s1)N1CCN(c2ccccn2)CC1	43.9*	-1.0	49.2*	-0.1	45.8	47.8*	43.5*
C=C(C)C1Cc2nc(N)nc(C)c2C1 (stereo not drawn)	4.4	3.4	3.3	3.4	-7.6	.	.
Cc1cccc(N2C(=O)CC(Sc3ccccc3C(=O)O)C2=O)c1 (stereo not drawn)	41.3*	-1.8	49.3*	-0.8	34.3	46.0*	15.4
CC1(C)CC(=O)C2=C(C1)Nc1ccccc1N=C2	40.7*	5.2	49.4*	8.8	46.0	44.2*	33.6*
O=C(NC(=S)Nc1ccc2c(c1)OCCO2)c1ccccc1F	30.8	4.1	34.3	0.2	17.2	.	.
O=c1c2ccccc2sn1-c1ccccc1	57.9*	9.2	85.6*	-2.2	31.6	51.2*	97.2*
O=C(CO/N=C/c1cccc([N+](=O)[O-])c1)Nc1ccc2ccccc2c1	9.1	-1.1	44.9*	0.5	16.0	23.9	.
CC1=CC(C)(C)N2C(=O)C3(SCC(=O)N3c3ccc(F)cc3)c3cc(C)cc1c32 (stereo not drawn)	41.2*	-1.2	46.3*	1.6	43.4	25.7	37.4*
O=C(/C=C/c1ccc(Cl)cc1Cl)N1CCN(c2ccc([N+](=O)[O-])c(N3CCOCC3)c2)CC1	13.4	-2.6	41.7*	-3.0	13.0	15.8	.
COc1ccc(O)c(C(=O)/C=C/c2cc3ccccc3o2)c1	48.0*	1.0	56.8*	13.0	38.7	36.8*	-11.2
SMILES	TIM10 inh	UPR CHOP act	tim10-1 inh	XBP1 UPR activ	tim23-1 inh	tim10-1 confirm	tim10 confirm
COC(=O)c1[nH]c2cc(OC)ccc2c1NC(=O)CCN1CCCCC1	1.1	-2.1	-6.1	-1.7	-12.3	.	.
CC(C)S(=O)(=O)c1csc(NC(=O)Nc2cc(Cl)ccc2Cl)c1Cl	46.7*	6.6	42.1*	-0.7	20.8	27.8	41.2*
CC(NC(=O)c1cccc(N(C)C)c1)c1ccc(-n2ccnc2)cc1 (stereo not drawn)	-2.5	-1.7	-6.6	-3.5	-6.9	.	.
COc1c(S(=O)(=O)n2nc(C)cc2C)ccc(Cl)c1Cl	44.0*	-0.7	49.4*	-0.3	38.4	44.3*	42.2*
Cc1[nH]c2ccc(C(=O)N3CCN(c4cccc(Cl)c4)CC3)cc2c1C	13.5	-0.2	56.0*	8.4	48.1	13.4	.
COc1cccc(Nc2nc(-c3cccs3)nc3ccccc23)c1	48.5*	1.3	52.5*	1.9	33.8	35.6*	45.2*
CC1NC(=O)c2ccccc2-n2c1nc1cc(F)ccc1c2=O (stereo not drawn)	6.1	2.6	9.4	-1.2	28.7	.	.
CN1CCN(C(=O)/C=C/c2ccc(C#N)cc2)CC1	11.8	-1.6	-2.8	1.6	6.0	.	.
Cc1nc(C)c(-c2csc(Nc3ccc(F)cc3)n2)s1	51.4*	3.9	48.4*	3.2	44.6	43.0*	44.1*
Cc1ccc(S(=O)(=O)NCc2ccccc2)cc1C(=O)NC(C)c1ccc(S(N)(=O)=O)cc1 (stereo not drawn)	3.7	1.5	-21.4	-1.4	-16.7	.	.
COc1cc(C)c(CN2CCC(n3nccc3NC(=O)C3CCOC3)CC2)cc1C (stereo not drawn)	2.9	0.6	-13.9	-2.8	0.3	.	.
COc1ccccc1N1CCN(C(=O)c2ccc3[nH]c(C)c(C)c3c2)CC1	25.9	-2.4	42.3*	1.4	45.6	25.2	.
C/C(=N\NC(=S)NC(C)C)c1ccc2c(c1)OCCO2	41.2*	3.4	42.6*	1.1	40.4	18.8	7.7
CCOc1ccc(CCNC(=O)CN(C)S(=O)(=O)c2cccs2)cc1OCC	7.1	-0.5	-5.2	-4.4	8.7	.	.
N/C(=N\OC(=O)c1ccc(Cl)c(Cl)c1)c1cccnc1	71.8*	4.0	60.2*	0.7	5.0	47.2*	75.5*
c1ccc(-c2cn(-c3ccccc3)c3ncnc(N4CCCCC4)c23)cc1	27.0	1.2	27.1	-2.3	31.5	.	.
CCOc1ccc(-c2nnc3ccc(SC(C)C)nn23)cc1	41.5*	5.4	47.8*	14.4	40.8	44.6*	51.2*
